Reference: ChEMBL document CHEMBL4673180, “Synthesis of quinone imine and sulphur-containing compounds with antitumor and trypanocidal activities: redox and biological implications” (RSC Med Chem, 2020)
pIC50: −log10 of the molar value.

Assays:
Trypanosoma cruzi = test: Antitrypanosomal activity against Trypanosoma cruzi Y strain bloodstream trypomastigotes assessed as lysis of parasite in presence of 5 % mouse blood incubated for 24 hrs by Neubauer chamber method; assay type: functional, organism-based
Method in brief: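 Y strain bloodstream trypomastigotes came from infected albino mice at peak parasitaemia, purified by differential centrifugation, in RPMI at 10^7 cells/mL with 10% mouse blood. They were mixed 1:1 with compound at twice the final concentration (5% blood final), 24 h at 4 °C, with DMSO ≤0.4% final. Neubauer chamber counting; IC50 is 50% lysis; at least three independent experiments.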

[1] = Cytotoxicity against albino Swiss mouse peritoneal macrophages assessed as reduction in cell viability incubated for 24 hrs by Presto blue assay; assay type: tissue-based, Macrophage; conditions: read-out: LC50
Method in brief: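 Primary peritoneal macrophages from Albino Swiss mice were seeded at 2.5 × 10^4 cells per well in RPMI-1640 (pH 7.2, 10% FBS, 2 mM glutamine) and grown 24 h at 37 °C. They were then treated 24 h at 37 °C with compound from DMSO stock (final DMSO ≤0.4%).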

[2] = Selectivity index, ratio of LC50 for cytotoxicity against albino Swiss mouse peritoneal macrophages to IC50 for Antitrypanosomal activity against Trypanosoma cruzi Y strain bloodstream trypomastigotes assessed as lysis of parasite in presence of 5 % mouse blood; assay type: toxicity
Method in brief: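 Y-strain bloodstream trypomastigotes came from infected albino mice at peak parasitaemia and were purified by differential centrifugation. They were resuspended at 10^7/mL in RPMI with 10% mouse blood and mixed 1:1 with compound at twice the final concentration (DMSO ≤0.4%). Incubation was 24 h at 4 °C (5% blood per footnote).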

HCT-116 = test: Cytotoxicity against human HCT-116 cells assessed as reduction in cell viability after 72 hrs by MTT assay; assay type: functional, cell-based; conditions: HCT-116, 72 h
Method in brief: (§1)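 Cells were grown in medium with 10% FBS, 2 mM L-glutamine, penicillin and streptomycin at 37 °C, 5% CO2. Seeding per well was 0.1 × 10^6 for leukaemia, PC3, L929 and NCI-H460, and 0.7 × 10^5 for HCT-116. Compounds in DMSO (0.1% final) were applied for 72 h. MTT (0.5 mg/mL) was added for 3 h, formazan dissolved in DMSO, and absorbance read at 550 nm. IC50 by nonlinear regression; three independent experiments in triplicate.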

NCI-H460 = test: Cytotoxicity against human NCI-H460 cells assessed as reduction in cell viability after 72 hrs by MTT assay; assay type: functional, cell-based; conditions: NCI-H460, 72 h
Method in brief: (§2)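 Cells were grown in medium with 10% FBS, 2 mM L-glutamine, penicillin and streptomycin at 37 °C, 5% CO2. Compounds in DMSO (0.1% final) were applied for 72 h. MTT (0.5 mg/mL) was added for 3 h, formazan dissolved in DMSO, and absorbance read at 550 nm. IC50 by nonlinear regression; three independent experiments in triplicate.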

PC-3 = test: Cytotoxicity against human PC-3 cells assessed as reduction in cell viability after 72 hrs by MTT assay; assay type: functional, cell-based; conditions: PC-3, 72 h; method in brief: as §1
HL-60 = test: Cytotoxicity against human HL-60 cells assessed as reduction in cell viability after 72 hrs by MTT assay; assay type: functional, cell-based; conditions: HL-60, 72 h; method in brief: as §2
K562 = test: Cytotoxicity against human K562 cells assessed as reduction in cell viability after 72 hrs by MTT assay; assay type: functional, cell-based; conditions: K562, 72 h; method in brief: as §1
[3] = Cytotoxicity against human Lucena1 cells assessed as reduction in cell viability after 72 hrs by MTT assay; assay type: functional, cell-based; conditions: Lucena 1, 72 h; method in brief: as §1
L929 = test: Cytotoxicity against mouse L929 cells assessed as reduction in cell viability after 72 hrs by MTT assay; assay type: cell-based; conditions: L929, 72 h; method in brief: as §1
[4] = Selectivity index, ratio of IC50 for mouse L929 cells to IC50 for human HCT116 cells after 72 hrs by MTT assay; assay type: toxicity; conditions: L929 cells versus HCT116 cells, read-out: Ratio IC50
Method in brief: (§3)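 Both cell types were kept in medium with 10% FBS, 2 mM L-glutamine and penicillin/streptomycin at 37 °C, 5% CO2. Seeding was 0.7 × 10^5 cells per well for HCT-116, 0.1 × 10^6 for the other lines. Cells got compound in DMSO (0.1% final) for 72 h, then 0.5 mg/mL MTT for 3 h, with formazan read at 550 nm. IC50 came from nonlinear regression over three independent experiments in triplicate. SI is the L929 IC50 divided by the cancer-line IC50.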

[5] = Selectivity index, ratio of IC50 for mouse L929 cells to IC50 for human NCI-H460 cells after 72 hrs by MTT assay; assay type: toxicity; conditions: L929 cells versus NCI-H460 cells, read-out: Ratio IC50; method in brief: as §3
[6] = Selectivity index, ratio of IC50 for mouse L929 cells to IC50 for human PC3 cells after 72 hrs by MTT assay; assay type: toxicity; conditions: L929 cells versus PC3 cells, read-out: Ratio IC50; method in brief: as §3
[7] = Selectivity index, ratio of IC50 for mouse L929 cells to IC50 for human HL-60cells after 72 hrs by MTT assay; assay type: toxicity; conditions: L929 cells versus HL-60 cells, read-out: Ratio IC50; method in brief: as §3
[8] = Selectivity index, ratio of IC50 for mouse L929 cells to IC50 for human K-562 cells after 72 hrs by MTT assay; assay type: toxicity; conditions: L929 cells versus K-562 cells, read-out: Ratio IC50; method in brief: as §3
[9] = Selectivity index, ratio of IC50 for mouse L929 cells to IC50 for human Lucena1 cells after 72 hrs by MTT assay
Method in brief: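 Selectivity index is the ratio of IC50 in murine L929 fibroblasts to IC50 in Lucena 1 cells, each measured by 72 h MTT assay (absorbance 550 nm). IC50 values came from nonlinear regression of three independent experiments in triplicate.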

| Compound | pIC50 (Trypanosoma cruzi) | CC50 at 24 h [1] | selectivity ratio [2] | pIC50 (HCT-116) | pIC50 (NCI-H460) | pIC50 (PC-3) | pIC50 (HL-60) | pIC50 (K562) | pIC50 [3] | pIC50 (L929) | selectivity ratio at 72 h [4] | selectivity ratio at 72 h [5] | selectivity ratio at 72 h [6] | selectivity ratio at 72 h [7] | selectivity ratio at 72 h [8] | Ratio IC50 [9] |
| --- | --- | --- | --- | --- | --- | --- | --- | --- | --- | --- | --- | --- | --- | --- | --- | --- |
| Cc1ccc(/N=C2\C=C(OCc3cn(S(=O)(=O)c4ccc(C)cc4)nn3)C(=O)c3ccccc32)cc1 | < 3.30 | 88.5 µM | > 5.65 | 5.44 | 5.10 | 5.58 | 5.27 | 5.21 | 5.84 | 4.75 | 4.9 | 2.2 | 6.7 | 3.3 | 2.9 | 12.3 |
| C#CCOC1=C/C(=N\c2ccc(C(C)=O)cc2)c2ccccc2C1=O | – | – | – | < 4.70 | < 4.70 | 4.90 | < 4.70 | < 4.70 | 4.79 | < 4.70 | 1 | 1 | 24 | 1.1 | 1 | 1.9 |
| COc1cccc2c1C(=O)c1c(O)c3c(c(O)c1C2=O)C[C@@](O)(C(=O)CO)C[C@@H]3O[C@H]1C[C@H](N)[C@H](O)[C@H](C)O1 [DOXORUBICIN] | – | – | – | – | – | – | – | 6.31 | 6.74 | – | – | – | – | – | – | – |
| Cc1ccc(S(=O)(=O)n2cc(COC3=C/C(=N\c4ccc(Cl)cc4)c4ccccc4C3=O)nn2)cc1 | < 3.30 | > 100 µM | – | 5.03 | 4.92 | < 4.70 | 5.16 | 5.01 | 5.50 | < 4.70 | 2 | 1.6 | 1 | 2.8 | 2 | 6.1 |
| C#CCOC1=C/C(=N\c2ccc(OC)cc2)c2ccccc2C1=O | – | – | – | 4.97 | 5.02 | 5.05 | 5.14 | < 4.70 | 4.94 | < 4.70 | 2.9 | 3.3 | 3.6 | 4.4 | 1 | 2.8 |
| C#CCOC1=C/C(=N\c2ccccc2)c2ccccc2C1=O | – | – | – | < 4.70 | < 4.70 | 4.85 | 4.76 | < 4.70 | < 4.70 | < 4.70 | 1.2 | 1.6 | 2.5 | 2 | 1 | 1.5 |
| C#CCOC1=C/C(=N\c2ccc(F)cc2)c2ccccc2C1=O | – | – | – | 4.73 | 4.77 | < 4.70 | 5.04 | 4.87 | 4.77 | < 4.70 | 1.8 | 1.9 | 1 | 3.6 | 2.4 | 1.9 |
| C#CCOC1=C/C(=N\c2ccc(Br)cc2)c2ccccc2C1=O | – | – | – | < 4.70 | < 4.70 | 4.80 | 4.85 | < 4.70 | 4.90 | < 4.70 | 1.2 | 1.3 | 1.7 | 1.9 | 1.2 | 2.2 |
| C#CCOC1=C/C(=N\c2ccc(I)cc2)c2ccccc2C1=O | – | – | – | 4.78 | < 4.70 | < 4.70 | 4.92 | 4.77 | 4.82 | < 4.70 | 1.5 | 1 | 1 | 2 | 1.4 | 1.6 |
| Cc1ccc(S(=O)(=O)n2cc(COC3=C/C(=N\c4ccc(I)cc4)c4ccccc4C3=O)nn2)cc1 | < 3.30 | > 100 µM | – | < 4.79 | < 4.79 | < 4.79 | 5.20 | 4.97 | 5.54 | < 4.79 | 1 | 1 | 1 | 2.6 | 1.5 | 5.6 |
| C#CCOC1=C/C(=N\c2ccc(C)cc2)c2ccccc2C1=O | – | – | – | < 4.70 | 4.77 | 4.73 | 4.92 | < 4.70 | 4.85 | < 4.70 | 1.6 | 2 | 1.8 | 2.8 | 1.5 | 2.4 |
